Measurements from different studies.
Protocols differ between the studies behind these lines. Values after ≈ are worked out from the molar mass of the structure shown.

SMILES | tested on | test | test system | setting | endpoint | value
OCCOCCN1CCN(C(c2ccccc2)c2ccc(Cl)cc2)CC1 (stereo not drawn) | human PBMC | cell migration |  | 10 µM | inhibition | 7%
CCCCCCC/C=C/C(=O)N1C(=O)/C(=C(/C)O)C(=O)C1CCCCN (stereo not drawn) | Burkholderia cepacia | microbial growth | ATCC25416 |  | MIC | > 200 µg/mL
CN(c1ccccc1)S(=O)(=O)c1cc(C(=O)NCc2ccco2)ccc1Cl | human PBMC | cell migration |  | 10 µM | inhibition | 82%
Cc1cc(C)c(-n2ccn(-c3c(C)cc(C)cc3C)c2=[Se])c(C)c1 | HCT-15 | cell growth or viability, MTT |  | 72 h | IC50 | 10.7 µM
C[C@]12CCC(=O)C(O)=C1CC[C@@H]1[C@@H]2CC[C@]2(C)C(=O)CC[C@@H]12 | CAL-27 | cell growth or viability |  | 72 h | IC50 | > 20 µM
CN[C@@H]1[C@H](O)[C@H](NC)[C@H]2O[C@@]3(O)C(=O)C[C@@H](C)O[C@H]3O[C@@H]2[C@H]1O | Burkholderia cepacia | microbial growth, broth dilution | ATCC25416 |  | MIC | 50 µg/mL (≈ 150 µM)
C/C(O)=C1\C(=O)C(CC(C)C)N(C(=O)CCCCCc2ccccc2)C1=O (stereo not drawn) | Burkholderia cepacia | microbial growth | ATCC25416 |  | MIC | > 200 µg/mL
C=C(CCC=C(C)C)[C@H]1CC[C@H]2[C@@H]3CC=C4C[C@@H](O)CC[C@]4(C)[C@H]3CC[C@]12C | Leishmania mexicana | parasite growth |  | 48 h, promastigote | IC50 | > 262 µM
CCCCCCCCCCCCCCCC(=O)N(C)[C@H](CO)C(=O)N[C@H](C)C(=O)NCC(=O)N(C)[C@@H]1C(=O)N[C@@H](C)C(=O)N[C@H](C(=O)O)Cc2ccc(O)c(c2)-c2cc1ccc2O | Latilactobacillus sakei | microbial growth |  |  | MIC | > 128 µg/mL
CCCCCCC/C=C/C(=O)N1C(=O)/C(=C(/C)O)C(=O)C1Cc1ccc(OC(C)(C)C)cc1 (stereo not drawn) | Burkholderia cepacia | microbial growth | ATCC25416 |  | MIC | > 200 µg/mL
O=C(Oc1ccc(Cl)cc1)[c-]1cccc1.[Fe+2].c1cc[cH-]c1 | MCF-10A | cell growth or viability, MTT |  | 72 h | IC50 | 500 µM
O=C(N/N=C1\C(=O)N(Cc2ccccc2)c2ccc(Cl)cc21)c1cc2ccccc2[nH]1 | MCF-10A | cell growth or viability |  | 72 h | IC50 | 2 µM
